pIC50: −log10 of the molar value.

In general, pIC50 refers to −log10 of the IC50, conventionally taken in molar units. A higher pIC50 goes with a small IC50.

Assay [1] deals with T1, Kinesin-like protein KIF11 (Homo sapiens, UniProt P52732).
T1 sequence (P52732 whole entry): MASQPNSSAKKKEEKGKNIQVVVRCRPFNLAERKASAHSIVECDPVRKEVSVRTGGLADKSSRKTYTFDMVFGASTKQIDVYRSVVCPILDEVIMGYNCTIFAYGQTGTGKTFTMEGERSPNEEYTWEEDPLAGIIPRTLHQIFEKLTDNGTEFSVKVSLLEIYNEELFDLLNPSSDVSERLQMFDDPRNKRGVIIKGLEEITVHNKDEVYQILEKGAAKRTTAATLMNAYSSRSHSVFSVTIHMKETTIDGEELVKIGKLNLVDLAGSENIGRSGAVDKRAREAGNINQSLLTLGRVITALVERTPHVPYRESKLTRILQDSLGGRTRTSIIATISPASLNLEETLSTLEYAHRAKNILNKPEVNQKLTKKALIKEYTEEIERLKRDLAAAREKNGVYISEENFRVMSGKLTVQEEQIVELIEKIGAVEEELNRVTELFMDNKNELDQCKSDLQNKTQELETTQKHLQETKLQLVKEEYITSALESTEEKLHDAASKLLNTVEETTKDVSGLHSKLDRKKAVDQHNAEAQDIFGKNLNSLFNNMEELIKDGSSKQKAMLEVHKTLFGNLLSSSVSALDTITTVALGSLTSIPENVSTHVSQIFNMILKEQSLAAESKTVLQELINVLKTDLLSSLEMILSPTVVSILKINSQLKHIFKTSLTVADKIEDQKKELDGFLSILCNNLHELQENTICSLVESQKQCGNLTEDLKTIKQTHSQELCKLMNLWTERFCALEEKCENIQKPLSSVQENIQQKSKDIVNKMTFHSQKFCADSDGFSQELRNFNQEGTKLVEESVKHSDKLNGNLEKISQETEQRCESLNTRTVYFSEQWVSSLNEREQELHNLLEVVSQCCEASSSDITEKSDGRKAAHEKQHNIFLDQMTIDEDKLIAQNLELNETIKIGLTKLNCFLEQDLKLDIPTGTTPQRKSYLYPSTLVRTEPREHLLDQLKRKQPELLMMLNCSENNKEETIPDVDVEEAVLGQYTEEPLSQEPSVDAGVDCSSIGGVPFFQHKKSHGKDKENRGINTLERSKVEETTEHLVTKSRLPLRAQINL
The assay is described as follows: Inhibition of Eg5 by ATPase assay. It counts as functional. The method, boiled down: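 Eg5 motor-domain protein ATPase activity read with a Kinase-Glo luminescent ATP kit. IC50 taken from dose–response curves of triplicate data points. Values are means ± SD of three independent experiments.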

Assay [2] relates to A2780. Put plainly: Antiproliferative activity against human A2780 cells. It counts as functional, cell-based. Summed up:
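A2780 ovarian carcinoma cells were exposed to compound for 72 h. IC50 derived from dose–response curves of triplicate data points, reported as the mean ± SD of three independent experiments.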

The subject of assay [3] is MDA-MB-468. The assay is described as follows: Antiproliferative activity against human MDA-MB-468 cells. It counts as functional, cell-based. Summed up:
(§1)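 Each tumour cell line in the panel was exposed to compound for 72 h, and IC50 was determined after that exposure.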

Assay [4] relates to NCI-H446. The assay is described as follows: Antiproliferative activity against human NCI-H446 cells. It counts as functional, cell-based. Summed up: as §1
The test system of assay [5] is PC-3. Put plainly: Antiproliferative activity against human PC3 cells. It counts as functional, cell-based. The method, boiled down:
as §1

In assay [6] the test system is SHP77. The assay is described as follows: Antiproliferative activity against human SHP77 cells. It counts as functional, cell-based. The method, boiled down: as §1
For assay [7], the system named is LNCaP. Put plainly: Antiproliferative activity against human LNCaP cells. It counts as functional, cell-based. The method, boiled down:
as §1

Assay [8] deals with HCT-116. Put plainly: Antiproliferative activity against human HCT116 cells. It counts as functional, cell-based. Summed up: as §1
Assay [9] has as its system MDA-MB-231. Put plainly: Antiproliferative activity against human MDA-MB-231 cells. It counts as functional, cell-based. The method, boiled down: as §1
The test system of assay [10] is A2780. The assay is described as follows: Antiproliferative activity against human A2780S cells. It counts as functional, cell-based. Summed up:
as §1

The subject of assay [11] is DU-145. Put plainly: Antiproliferative activity against human Du145 cells. It counts as functional, cell-based. Summed up: as §1
Assay [12] relates to CCRF-CEM. Put plainly: Antiproliferative activity against human CCRF-CEM cells. It counts as functional, cell-based. The method, boiled down: as §1
For assay [13], the system named is A2780. The assay is described as follows: Antiproliferative activity against human A2780-TAXR cells. It counts as functional, cell-based. Summed up:
as §1

In assay [14] the test system is M109. Put plainly: Antiproliferative activity against mouse M109 cells. It counts as functional, cell-based. The method, boiled down: as §1
For assay [15], the system named is P388. The assay is described as follows: Antiproliferative activity against mouse P388 cells. It counts as functional, cell-based. The method, boiled down:
as §1

Assay [16] has as its system SW-620. Put plainly: Antiproliferative activity against human SW620 cells. It counts as functional, cell-based. Summed up: as §1
The test system of assay [17] is A2780. The assay is described as follows: Cell cycle arrest in A2780 cells by accumulation at G1 phase at 0.257 uM. It counts as functional, Homo sapiens. Summed up: (§2)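 A2780 cells were treated for 17 h at 0.257 or 0.328 µM, with nocodazole 0.1 µM as positive control and DMSO 0.08% as negative control. Cell-cycle profile (% G1, S, G2+M) and mitotic index (% cells in M phase) were quantified by flow cytometry.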

For assay [18], the system named is A2780. Put plainly: Cell cycle arrest in A2780 cells by accumulation at G1 phase at 0.328 uM. It counts as functional, Homo sapiens. The method, boiled down: as §2
The subject of assay [19] is A2780. The assay is described as follows: Cell cycle arrest in A2780 cells by accumulation at S phase at 0.257 uM. It counts as functional, Homo sapiens. The method, boiled down: as §2
Assay [20] concerns A2780. The assay is described as follows: Cell cycle arrest in A2780 cells by accumulation at S phase at 0.328 uM. It counts as functional, Homo sapiens. The method, boiled down: as §2
Assay [21] concerns A2780. Put plainly: Cell cycle arrest in A2780 cells by accumulation at G2/M phase at 0.257 uM. It counts as functional, Homo sapiens. Summed up: as §2
In assay [22] the test system is A2780. Put plainly: Cell cycle arrest in A2780 cells by accumulation at G2/M phase at 0.328 uM. It counts as functional, Homo sapiens. The method, boiled down:
as §2

For assay [23], the system named is A2780. Put plainly: Mitotic index in A2780 cells at M phase at 0.257 uM. It counts as functional, Homo sapiens. The method, boiled down:
as §2

Assay [24] deals with A2780. The assay is described as follows: Mitotic index in A2780 cells at M phase at 0.328 uM. It counts as functional, Homo sapiens. The method, boiled down: as §2

For `Cc1ccc2c(c1C)CN(C(=O)N(C)C)CC2c1ccccc1` (centres undefined), the pIC50 in [1] is 5.56; in assay [2], 5.92.
In [1], `COC(=O)N1Cc2c(ccc(C)c2C)C(c2ccccc2)C1` (centres undefined) gave a pIC50 of 4.84.
On the same count and under the same terms, the figure for `CN(C)C(=O)N1Cc2ccccc2C(c2cccc(O)c2)C1` (centres undefined) is below 4.60.
For the compound `Cc1ccc2c(c1C)CN(C)CC2c1ccccc1` (centres undefined), the results for the pIC50 in assay [1] and in assay [2] were 4.74 and 5.14, respectively.
Take `Cc1ccc2c(c1C)CN(C(=O)N1CCOCC1)CC2c1ccccc1` (centres undefined): in assay [1], the negative-log IC50 (pIC50) was 4.65.
Still for that read-out and setting: the figure for `CC(=O)N1Cc2c(ccc(C)c2C)C(c2ccccc2)C1` (centres undefined) is 4.75.
For the compound `Cc1ccc2c(c1C)CN(CCCN(C)C)CC2c1ccccc1` (centres undefined), the pIC50 in assay [1] was 5.05; in assay [2] it was 5.49.
In the same order, the values of `Cc1ccc2c(c1C)CN(CCCN)CC2c1ccccc1` (centres undefined) are 5.51 and 5.62.
As for `Cc1cccc2c1CN(C(=O)N(C)C)CC2c1cccc(O)c1` (centres undefined), the negative logarithm of the IC50 (pIC50) was 5.33 in [1] and 5.69 in [2].
In the case of `Cc1ccc2c(c1C)CN(C(=O)N(C)CCCN(C)C)CC2c1ccccc1` (centres undefined), the results for the pIC50 in assay [1] and in assay [2] were 5.26 and 5.92, respectively.
The like results for `Cc1ccc2c(c1C)CN(CCN)CC2c1ccccc1` (centres undefined) were, in that order, 5.64 and 5.64.
Regarding `CCOC(=O)N1Cc2c(ccc(C)c2C)C(c2ccccc2)C1` (centres undefined), the pIC50 in assay [1] was below 4.60.
For the compound `Cc1ccc2c(c1C)CN(C(=O)N(C)C)C[C@@H]2c1cccc(O)c1`, the pIC50 in assay [2] was 6.63; in assay [3] it was 6.46; in [4], 6.44; in assay [5], 6.65; in [6] it was 6.58; in assay [7], 6.09. The pIC50 in assay [8] is 6.59; in assay [9] it was 6.32; in [10], 6.57; in [11], 6.32; in [12], 6.55; in assay [13], 6.67. For the same compound, the pIC50 in assay [14] was 6.59; in [15], 6.34; in assay [16] it was 6.33. Further, the Activity in assay [17] was 9.1%; in assay [18], 3.1%; in assay [19] it was 11.8%; in assay [20], 5.9%; in assay [21], 73.2%; in assay [22] it was 84%. Moreover, the Activity in assay [23] was determined as 39.3%; in assay [24], 52.2%.
In assay [1], `CN(C)C(=O)N1Cc2cc(F)ccc2C(c2cccc(O)c2)C1` (centres undefined) gave a pIC50 below 4.60.
On the same count and under the same terms, for `CN(C)C(=O)N1Cc2c(Br)cccc2C(c2cccc(O)c2)C1` (centres undefined) the value was below 4.60.
On to `Cc1ccc2c(c1C)CN(C(=O)N(C)C)CC2c1cccc(Cl)c1` (centres undefined), for which the pIC50 in assay [1] was 5.46; in [2], 5.52.
In assay [1], `Cc1ccc2c(c1C)CN(C(=O)N(C)C)CC2c1ccc(O)cc1` (centres undefined) showed a pIC50 below 4.60.
As for `COc1ccc2c(c1)CN(C(=O)N(C)C)CC2c1cccc(O)c1` (centres undefined), the figures for the pIC50 in assay [1] and in assay [2] were 6.21 and 6.40, respectively.
In turn, `CN(C)C(=O)N1Cc2c(F)cccc2C(c2cccc(O)c2)C1` (centres undefined) showed a negative-log IC50 (pIC50) in assay [1] below 4.60.
With `Cc1ccc2c(c1C)CNCC2c1ccccc1` (centres undefined), the pIC50 is 5.08 in [1] and 5.04 in assay [2].
Take `Cc1ccc2c(c1C)CN(C(N)=O)CC2c1ccccc1` (centres undefined): the negative-log IC50 (pIC50) in assay [1] is below 4.60.
Turning to `CNC(=O)N1Cc2c(ccc(C)c2C)C(c2ccccc2)C1` (centres undefined), the pIC50 in assay [1] is below 4.60.
